Active and inactive are the calls of the source. The rule behind the calls is not given here.
Experiments:
HepG2 = experiment: Agonist activity at ERalpha (unknown origin) harboring N-terminal AF1 domain deleted mutant expressed in human HepG2 cells assessed as transcriptional activation after 24 hrs by ERE-luciferase reporter gene assay; type: cell-based
Estrogen receptor = target: T1, Estrogen receptor (Homo sapiens, UniProt P03372); experiment: Agonist activity at ERalpha (unknown origin) expressed in human HepG2 cells assessed as transcriptional activation after 24 hrs by ERE-luciferase reporter gene assay; type: cell-based
T1 sequence (P03372 whole entry): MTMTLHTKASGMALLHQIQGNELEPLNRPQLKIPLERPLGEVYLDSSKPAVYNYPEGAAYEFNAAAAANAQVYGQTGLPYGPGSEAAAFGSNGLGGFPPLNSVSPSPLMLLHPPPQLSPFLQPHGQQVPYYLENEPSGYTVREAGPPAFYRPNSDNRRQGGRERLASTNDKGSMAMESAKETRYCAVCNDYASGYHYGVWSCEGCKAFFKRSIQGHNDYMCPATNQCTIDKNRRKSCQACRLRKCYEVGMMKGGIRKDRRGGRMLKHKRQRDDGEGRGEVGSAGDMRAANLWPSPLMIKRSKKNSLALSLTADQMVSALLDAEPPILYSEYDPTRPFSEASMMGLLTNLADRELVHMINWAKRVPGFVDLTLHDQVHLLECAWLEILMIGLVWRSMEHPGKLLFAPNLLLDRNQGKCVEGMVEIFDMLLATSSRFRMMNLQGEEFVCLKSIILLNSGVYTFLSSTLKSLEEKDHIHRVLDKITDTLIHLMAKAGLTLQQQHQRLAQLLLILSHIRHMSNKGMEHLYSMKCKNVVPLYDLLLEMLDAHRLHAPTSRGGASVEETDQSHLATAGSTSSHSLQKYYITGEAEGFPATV
Summary of the method: (§1)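 HepG2 cells were grown in DMEM with 10% FBS and transfected with a 3×ERE-luciferase reporter plus an ERα or ERβ expression vector. The next day cells were moved to phenol red-free medium with 10% charcoal-dextran-stripped FBS, plated at 20 000 cells/well and left overnight. Ligand was then added as a 12-point dose curve from 10 μM to 100 pM. Luciferase was read after 24 h, normalized to DMSO as 0% and the top of the E2 curve as 100%.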

[1] = target: T2, Estrogen receptor (Homo sapiens) (UniProt P03372); experiment: Displacement of [3H]-estradiol from human full-length ERalpha after 18 to 24 hrs by competitive radiometric binding assay relative to estradiol
T2 sequence (whole entry): T1 sequence (P03372 whole entry)

[2] = target: T2, Estrogen receptor (Homo sapiens); experiment: Agonist activity at ERalpha (unknown origin) expressed in human HepG2 cells assessed as transcriptional activation after 24 hrs by ERE-luciferase reporter gene assay relative to 17beta-estradiol; type: cell-based
Summary of the method: (§2)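 HepG2 cells were cotransfected with a 3×ERE-luciferase reporter (10 μg) plus an ERα or ERβ expression vector (1.6 μg) per 10 cm dish. The next day they were replated at 20 000 cells/well in phenol red-free medium with 10% charcoal-dextran-stripped FBS and held overnight. Cells were then dosed over a 12-point range of 10 μM to 100 pM. Luciferase was read after 24 h, with DMSO set as 0% and the top of the E2 curve as 100%.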

[3] = target: T2, Estrogen receptor (Homo sapiens); experiment: Antagonist activity at ERalpha (unknown origin) expressed in human HepG2 cells assessed as inhibition of transcriptional activation after 24 hrs by ERE-luciferase reporter gene assay relative to 17beta-estradiol; type: cell-based
Summary of the method: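 Antagonist mode used HepG2 cells cotransfected with a 3×ERE-luciferase reporter plus an ERα expression vector and steroid-deprived in phenol red-free medium with 10% charcoal-dextran-stripped FBS. Cells received 10 nM estradiol together with increasing compound concentrations across a 10 μM to 100 pM dose curve. Luciferase was measured after 24 h and normalized to DMSO (0%) and the top of the E2 curve (100%).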

Estrogen receptor beta [4] = target: T3, Estrogen receptor beta (Homo sapiens, UniProt Q92731); experiment: Displacement of [3H]-estradiol from human full-length ERbeta after 18 to 24 hrs by competitive radiometric binding assay relative to estradiol
Estrogen receptor beta [5] = target: T3, Estrogen receptor beta; experiment: Antagonist activity at ERbeta (unknown origin) expressed in human HepG2 cells assessed as inhibition of 17beta-estradiol-induced transcriptional activation after 24 hrs by ERE-luciferase reporter gene assay; type: cell-based
Summary of the method: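 ERβ-transfected, steroid-deprived HepG2 cells carrying a 3×ERE-luciferase reporter were co-treated with 10 nM estradiol and test ligand over a range of 10 μM to 100 pM. Luciferase was read after 24 h, with each plate normalized to DMSO (0%) and the maximal E2 response (100%). IC50 and % efficacy were derived from the dose curves.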

Homo sapiens = species on record: Homo sapiens; experiment: Selectivity ratio of RBA for human full length ERbeta to RBA for human full-length ERalpha
Estrogen receptor beta [6] = target: T3, Estrogen receptor beta; experiment: Agonist activity at ERbeta (unknown origin) expressed in human HepG2 cells assessed as transcriptional activation after 24 hrs by ERE-luciferase reporter gene assay relative to 17beta-estradiol; type: cell-based; summary of the method: as §2
Estrogen receptor beta [7] = target: T3, Estrogen receptor beta; experiment: Agonist activity at ERbeta (unknown origin) expressed in human HepG2 cells assessed as transcriptional activation after 24 hrs by ERE-luciferase reporter gene assay; type: cell-based; summary of the method: as §1

T3 sequence (Q92731 whole entry): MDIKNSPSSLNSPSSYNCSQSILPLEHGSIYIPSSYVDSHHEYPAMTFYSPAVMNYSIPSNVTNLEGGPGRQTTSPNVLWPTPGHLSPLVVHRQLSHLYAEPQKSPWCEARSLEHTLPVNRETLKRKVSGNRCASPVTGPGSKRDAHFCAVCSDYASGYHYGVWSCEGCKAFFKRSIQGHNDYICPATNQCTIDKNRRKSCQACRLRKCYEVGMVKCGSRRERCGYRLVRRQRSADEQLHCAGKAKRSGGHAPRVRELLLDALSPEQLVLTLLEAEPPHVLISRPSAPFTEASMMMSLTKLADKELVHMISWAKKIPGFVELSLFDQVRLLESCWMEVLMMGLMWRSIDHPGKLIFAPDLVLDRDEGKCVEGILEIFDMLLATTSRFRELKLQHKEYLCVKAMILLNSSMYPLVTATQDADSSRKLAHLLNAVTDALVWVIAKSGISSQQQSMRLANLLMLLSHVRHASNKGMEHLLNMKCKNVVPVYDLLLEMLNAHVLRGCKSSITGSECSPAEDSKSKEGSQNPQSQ

Compound | Activity (HepG2) | EC50 (Estrogen receptor) [nM] | RBA [1] [%] | Efficacy [2] [%] | Efficacy [3] [%] | RBA (Estrogen receptor beta [4]) [%] | IC50 (Estrogen receptor beta [5]) [nM] | Selectivity ratio (Homo sapiens) | Efficacy (Estrogen receptor beta [6]) [%] | EC50 (Estrogen receptor beta [7]) [nM]
Oc1ccc(C(=Nc2ccc(F)cc2)c2ccc(O)cc2)cc1 | inactive | 2 | 19.7 | 114 | 113 | 45.6 | 7 | 2.3 | 10 | –
Oc1ccc(/C(=N\c2ccccc2Cl)c2ccc(O)cc2O)cc1 | inactive | 0.1 | 96.7 | 113 | 136 | 77.9 | 6 | 0.8 | 54 | –
Oc1ccc(/C(=N\c2ccc(F)cc2)c2ccc(O)cc2O)cc1 | inactive | 10 | 21.1 | 108 | 124 | 27.7 | 139 | 1.3 | 23 | –
Oc1ccc(/N=C/c2ccccc2O)cc1 | – | – | < 3 | – | – | < 3 | – | – | – | –
Oc1ccc(/C(=N\c2cccc(C(F)(F)F)c2)c2ccc(O)cc2O)cc1 | inactive | 57 | 28.2 | 100 | 95 | 72.1 | 28 | 2.6 | 11 | –
COc1ccc(/N=C(\c2ccccc2)c2ccc(O)cc2O)cc1 | – | – | 11.3 | – | – | 5.55 | – | 0.49 | – | –
Cc1cccc(/N=C(\c2ccc(O)cc2)c2ccc(O)cc2O)c1 | inactive | 14 | 15.3 | 95 | 101 | 38.1 | 51 | 2.5 | 9 | –
Cc1cccc(N=C(c2ccc(O)cc2)c2ccc(O)cc2)c1 | inactive | 5 | 13.2 | 109 | 93 | 69.2 | 41 | 5.2 | 13 | –
Oc1ccc(C(=Nc2ccc(Cl)cc2)c2ccc(O)cc2)cc1 | inactive | 2 | 49.2 | 114 | 138 | 127 | 9 | 2.6 | 9 | –
Cc1ccc(/N=C(\c2ccc(O)cc2)c2ccc(O)cc2O)cc1 | inactive | 16 | 9.12 | 103 | 122 | 17.1 | 241 | 1.9 | 20 | 10900
Oc1ccc(C(=Nc2cccc(C(F)(F)F)c2)c2ccc(O)cc2)cc1 | inactive | 23 | 33.4 | 89 | 104 | 139 | 24 | 4.2 | 3 | –
COc1ccc(/C(=N\c2ccc(O)cc2)c2ccc(O)cc2O)cc1 | – | – | 11.9 | – | – | 39.2 | – | 3.2 | – | –
COc1ccc(/N=C(\c2ccc(O)cc2)c2ccc(O)cc2O)cc1 | – | 17 | 10.5 | 102 | 102 | 5.33 | – | 0.5 | 38 | 276
Cc1ccccc1/N=C(\c1ccc(O)cc1)c1ccc(O)cc1O | inactive | – | 53.3 | 111 | 100 | 45.1 | 16 | 0.9 | 31 | 2
